From ChEMBL document CHEMBL4334464, “From Phenylthiazoles to Phenylpyrazoles: Broadening the Antibacterial Spectrum toward Carbapenem-Resistant Bacteria” (J Med Chem, 2019)
Values after ≈ are worked out from the molar mass of the structure shown. Active and inactive are the calls of the source. The rule behind the calls is not given here.

Key:
Escherichia coli [1] = experiment: Antimicrobial activity against Escherichia coli JW55031 harboring deltatolC mutant after 18 to 20 hrs in aerobic condition by CLSI protocol based broth microdilution assay; type: functional
Staphylococcus aureus [2] = experiment: Antibacterial activity against Methicillin-sensitive Staphylococcus aureus NRS107 clinical isolates after 18 to 20 hrs in aerobic condition by CLSI protocol based broth microdilution assay; type: functional
Staphylococcus aureus [3] = experiment: Antibacterial activity against linezolid-resistant/Methicillin-resistant Staphylococcus aureus NRS119 clinical isolates after 18 to 20 hrs in aerobic condition by CLSI protocol based broth microdilution assay; type: functional
Staphylococcus aureus [4] = experiment: Antibacterial activity against Methicillin-resistant Staphylococcus aureus NRS385-USA500 clinical isolates after 18 to 20 hrs in aerobic condition by CLSI protocol based broth microdilution assay; type: functional
[5] = test system: Staphylococcus epidermidis; experiment: Antibacterial activity against Staphylococcus epidermidis NRS101 after 18 to 20 hrs in aerobic condition by CLSI-based broth microdilution assay; type: functional
Enterococcus faecium = experiment: Antibacterial activity against vancomycin-resistant Enterococcus faecium ATCC 700221 clinical isolates after 18 to 20 hrs in aerobic condition by CLSI-based broth microdilution assay; type: functional
Listeria monocytogenes = experiment: Antibacterial activity against Listeria monocytogenes ATCC 19111 after 18 to 20 hrs in aerobic condition by CLSI-based broth microdilution assay; type: functional
Streptococcus pneumoniae [6] = experiment: Antibacterial activity against cephalosporin-resistant Streptococcus pneumoniae ATCC 51916 clinical isolates after 18 to 20 hrs by CLSI-based broth microdilution assay; type: functional
Clostridioides difficile [7] = experiment: Antibacterial activity against Clostridium difficile ATCC BAA 1870 incubated for 48 hrs in anaerobic condition by CLSI-based broth microdilution assay; type: functional; conditions: ATCC BAA 1870, 48 h
Acinetobacter baumannii [8] = experiment: Antibacterial activity against Acinetobacter baumannii ATCC 19606 clinical isolates after 18 to 20 hrs in aerobic condition by CLSI-based broth microdilution assay; type: functional; conditions: ATCC 19606 = CIP 70.34 = JCM 6841
Acinetobacter baumannii [9] = experiment: Antibacterial activity against Acinetobacter baumannii NR 17786 clinical isolates after 18 to 20 hrs in aerobic condition by CLSI-based broth microdilution assay; type: functional
Escherichia coli [10] = experiment: Antibacterial activity against Escherichia coli ATCC 35150 clinical isolates after 18 to 20 hrs in aerobic condition by CLSI-based broth microdilution assay; type: functional
Klebsiella pneumoniae [11] = experiment: Antibacterial activity against Klebsiella pneumoniae BAA-1706 clinical isolates after 18 to 20 hrs in aerobic condition by CLSI-based broth microdilution assay; type: functional
Klebsiella pneumoniae [12] = experiment: Antibacterial activity against Klebsiella pneumoniae BAA-1144 clinical isolates after 18 to 20 hrs in aerobic condition by CLSI-based broth microdilution assay; type: functional
Salmonella enterica = experiment: Antibacterial activity against Salmonella enterica NR-170 clinical isolates after 18 to 20 hrs in aerobic condition by CLSI-based broth microdilution assay; type: functional
Shigella flexneri = experiment: Antibacterial activity against Shigella flexneri ATCC 9199 clinical isolates after 18 to 20 hrs in aerobic condition by CLSI-based broth microdilution assay; type: functional
Pseudomonas aeruginosa [13] = experiment: Antibacterial activity against Pseudomonas aeruginosa ATCC 15442 clinical isolates after 18 to 20 hrs in aerobic condition by CLSI-based broth microdilution assay; type: functional
Escherichia coli [14] = experiment: Antibacterial activity against carbapenem-resistant Escherichia coli BAA-2452 clinical isolates after 18 to 20 hrs in aerobic condition by CLSI-based broth microdilution assay; type: functional
Escherichia coli [15] = experiment: Antibacterial activity against carbapenem-resistant Escherichia coli BAA-2469 clinical isolates after 18 to 20 hrs in aerobic condition by CLSI-based broth microdilution assay; type: functional
Acinetobacter baumannii [16] = experiment: Antibacterial activity against carbapenem-resistant Acinetobacter baumannii ATCC BAA 1605 clinical isolates after 18 to 20 hrs in aerobic condition by CLSI-based broth microdilution assay; type: functional
Staphylococcus aureus [17] = experiment: Antibiofilm activity against methicillin-resistant Staphylococcus aureus NRS384-USA300 clinical isolates assessed as inhibition of biofilm formation at 0.5 times MIC incubated for 24 hrs by crystal violet staining based spectrophotometric method relative to control; type: functional
Staphylococcus aureus [18] = experiment: Antibacterial activity against methicillin-resistant Staphylococcus aureus NRS123-USA400 infected in mouse J774 cells assessed as reduction in intracellular bacterial cells at 2 times MIC incubated for 24 hrs followed by re-plating on TSA plate and measured after 18 to 22 hrs relative to control; type: functional; design: scale not given: the % may be the effect or the level left
In short: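 J774 murine macrophages were infected with MRSA USA400 and then treated at 2×MIC for 24 h, in triplicate. The read-out was percent reduction in intracellular colony-forming units versus untreated infected cells.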

Salmonella enteritidis [19] = experiment: Antibacterial activity against Salmonella enteritidis ATCC 14028 infected in mouse J774 cells assessed as reduction in intracellular bacterial cells at 2 times MIC incubated for 24 hrs followed by re-plating on TSA plate and measured after 18 to 22 hrs relative to control; type: functional, Salmonella enterica subsp. enterica serovar Enteritidis; design: scale not given: the % may be the effect or the level left
In short: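 J774 murine macrophages infected with Salmonella enteritidis ATCC 14028, then treated at 2×MIC for 24 h, in triplicate. Read-out is the percent reduction in intracellular colony forming units versus the untreated control.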

Escherichia coli [20] = experiment: Inhibition of 6His tagged Escherichia coli UPPP expressed in Escherichia coli C41(DE3) cells preincubated for 15 mins followed by FPP substrate addition and measured after 20 mins by malachite green reagent based assay
Staphylococcus aureus [21] = experiment: Ratio of MBC to MIC for Methicillin-sensitive Staphylococcus aureus NRS107 clinical isolates; type: functional
[22] = test system: Staphylococcus epidermidis; experiment: Ratio of MBC to MIC for Staphylococcus epidermidis NRS101 clinical isolates; type: functional
Enterococcus faecalis = experiment: Ratio of MBC to MIC for vancomycin-resistant Enterococcus faecalis ATCC 51299 clinical isolates; type: functional
Streptococcus pneumoniae [23] = experiment: Ratio of MBC to MIC for […] Streptococcus pneumoniae ATCC 700677 clinical isolates; type: functional
Acinetobacter baumannii [24] = experiment: Ratio of MBC to MIC for Acinetobacter baumannii ATCC BAA 1141 clinical isolates; type: functional
Acinetobacter baumannii [25] = experiment: Ratio of MBC to MIC for Acinetobacter baumannii NR 17785 clinical isolates; type: functional
Acinetobacter baumannii [26] = experiment: Ratio of MBC to MIC for Acinetobacter baumannii NR 17786 clinical isolates; type: functional
Escherichia coli [27] = experiment: Ratio of MBC to MIC for Escherichia coli BW25113 clinical isolates; type: functional
Klebsiella pneumoniae [28] = experiment: Ratio of MBC to MIC for Klebsiella pneumoniae BAA-1706 after 18 to 20 hrs in aerobic condition by CLSI-based broth microdilution assay; type: functional
Salmonella enteritidis [29] = experiment: Ratio of MBC to MIC for Salmonella enteritidis ATCC 13076 clinical isolates; type: functional, Salmonella enterica subsp. enterica serovar Enteritidis
Salmonella typhimurium = experiment: Ratio of MBC to MIC for Salmonella typhimurium ATCC 700720 clinical isolates; type: functional, Salmonella enterica subsp. enterica serovar Typhimurium
Clostridioides difficile [30] = experiment: Ratio of MBC to MIC for Clostridium difficile ATCC BAA 1870; type: functional
Acinetobacter baumannii [31] = experiment: microbe, parasite or virus in culture; conditions: ATCC BAA 1747
Pseudomonas aeruginosa [32] = experiment: microbe, parasite or virus in culture; conditions: ATCC 9027

## C/C(=N\NC(=N)N)c1cnn(-c2ccc(C#CC3CCCC3)cc2)c1C
Escherichia coli [1]
  MIC: 2 µg/mL (≈ 5.74 µM)
Staphylococcus aureus [2]
  MIC: 1 µg/mL (≈ 2.87 µM)
Staphylococcus aureus [3]
  MIC: 1 µg/mL (≈ 2.87 µM)
Staphylococcus aureus [4]
  MIC: 0.5 µg/mL (≈ 1.43 µM)
[5]
  MIC: 1 µg/mL (≈ 2.87 µM)
Enterococcus faecium
  MIC: 1 µg/mL (≈ 2.87 µM)
Listeria monocytogenes
  MIC: 0.5 µg/mL (≈ 1.43 µM)
Streptococcus pneumoniae [6]
  MIC: 1 µg/mL (≈ 2.87 µM)
Clostridioides difficile [7]
  MIC: 1 µg/mL (≈ 2.87 µM)
Acinetobacter baumannii [8]
  MIC: 4 µg/mL (≈ 11.5 µM)
Acinetobacter baumannii [9]
  MIC: 8 µg/mL (≈ 23 µM)
Escherichia coli [10]
  MIC: 4 µg/mL (≈ 11.5 µM)
Klebsiella pneumoniae [11]
  MIC: 4 µg/mL (≈ 11.5 µM)
Klebsiella pneumoniae [12]
  MIC: 8 µg/mL (≈ 23 µM)
Salmonella enterica
  MIC: 8 µg/mL (≈ 23 µM)
Shigella flexneri
  MIC: 8 µg/mL (≈ 23 µM)
Pseudomonas aeruginosa [13]
  MIC: 32 µg/mL (≈ 91.8 µM)
Escherichia coli [14]
  MIC: 4 µg/mL (≈ 11.5 µM)
Escherichia coli [15]
  MIC: 4 µg/mL (≈ 11.5 µM)
Acinetobacter baumannii [16]
  MIC: 8 µg/mL (≈ 23 µM)
Staphylococcus aureus [17]
  inhibition (INH): 31%
Staphylococcus aureus [18]
  Activity: 90%
Salmonella enteritidis [19]
  Activity: 98%
Escherichia coli [20]
  inhibition: inactive
Staphylococcus aureus [21]
  Ratio: <=2
[22]
  Ratio: <3
Enterococcus faecalis
  Ratio: <3
Streptococcus pneumoniae [23]
  Ratio: <3
Acinetobacter baumannii [24]
  Ratio: >=1
Acinetobacter baumannii [25]
  Ratio: >=1
Acinetobacter baumannii [26]
  Ratio: >=1
Escherichia coli [27]
  Ratio: >=1
Klebsiella pneumoniae [28]
  Ratio: >=1
Salmonella enteritidis [29]
  Ratio: >=1
Salmonella typhimurium
  Ratio: >=1
Clostridioides difficile [30]
  Ratio: <3
Acinetobacter baumannii [31]
  MIC: 4 µg/mL (≈ 11.5 µM)
Pseudomonas aeruginosa [32]
  MIC: 16 µg/mL (≈ 45.9 µM)

## C/C(=N\NC(=N)N)c1cnn(-c2ccc(C#Cc3ccccc3)cc2)c1C
Escherichia coli [1]
  MIC: 2 µg/mL (≈ 5.61 µM)
Staphylococcus aureus [2]
  MIC: 2 µg/mL (≈ 5.61 µM)
Staphylococcus aureus [3]
  MIC: 1 µg/mL (≈ 2.81 µM)
Staphylococcus aureus [4]
  MIC: 1 µg/mL (≈ 2.81 µM)
[5]
  MIC: 2 µg/mL (≈ 5.61 µM)
Enterococcus faecium
  MIC: 1 µg/mL (≈ 2.81 µM)
Listeria monocytogenes
  MIC: 2 µg/mL (≈ 5.61 µM)
Streptococcus pneumoniae [6]
  MIC: 1 µg/mL (≈ 2.81 µM)
Clostridioides difficile [7]
  MIC: 4 µg/mL (≈ 11.2 µM)
Acinetobacter baumannii [8]
  MIC: 4 µg/mL (≈ 11.2 µM)
Acinetobacter baumannii [9]
  MIC: 8 µg/mL (≈ 22.4 µM)
Escherichia coli [10]
  MIC: 8 µg/mL (≈ 22.4 µM)
Klebsiella pneumoniae [11]
  MIC: 8 µg/mL (≈ 22.4 µM)
Klebsiella pneumoniae [12]
  MIC: 8 µg/mL (≈ 22.4 µM)
Salmonella enterica
  MIC: 8 µg/mL (≈ 22.4 µM)
Shigella flexneri
  MIC: 8 µg/mL (≈ 22.4 µM)
Pseudomonas aeruginosa [13]
  MIC: 32 µg/mL (≈ 89.8 µM)
Escherichia coli [14]
  MIC: 8 µg/mL (≈ 22.4 µM)
Escherichia coli [15]
  MIC: 8 µg/mL (≈ 22.4 µM)
Acinetobacter baumannii [16]
  MIC: 4 µg/mL (≈ 11.2 µM)
Staphylococcus aureus [17]
  inhibition (INH): 50%
Salmonella enteritidis [19]
  Activity: 70%
Escherichia coli [20]
  inhibition: inactive
Staphylococcus aureus [21]
  Ratio: <=2
[22]
  Ratio: <3
Enterococcus faecalis
  Ratio: <3
Streptococcus pneumoniae [23]
  Ratio: <3
Acinetobacter baumannii [24]
  Ratio: >=1
Acinetobacter baumannii [25]
  Ratio: >=1
Acinetobacter baumannii [26]
  Ratio: >=1
Escherichia coli [27]
  Ratio: >=1
Klebsiella pneumoniae [28]
  Ratio: >=1
Salmonella enteritidis [29]
  Ratio: >=1
Salmonella typhimurium
  Ratio: >=1
Clostridioides difficile [30]
  Ratio: <3
Acinetobacter baumannii [31]
  MIC: 4 µg/mL (≈ 11.2 µM)
Pseudomonas aeruginosa [32]
  MIC: 16 µg/mL (≈ 44.9 µM)
